Measurements collected from several papers.
Target: Cyclin-dependent kinase 11A (CDK11A, Homo sapiens, UniProt Q9UQ88)
Read-out: binding
Residues used in one study (Q9UQ88 1-783): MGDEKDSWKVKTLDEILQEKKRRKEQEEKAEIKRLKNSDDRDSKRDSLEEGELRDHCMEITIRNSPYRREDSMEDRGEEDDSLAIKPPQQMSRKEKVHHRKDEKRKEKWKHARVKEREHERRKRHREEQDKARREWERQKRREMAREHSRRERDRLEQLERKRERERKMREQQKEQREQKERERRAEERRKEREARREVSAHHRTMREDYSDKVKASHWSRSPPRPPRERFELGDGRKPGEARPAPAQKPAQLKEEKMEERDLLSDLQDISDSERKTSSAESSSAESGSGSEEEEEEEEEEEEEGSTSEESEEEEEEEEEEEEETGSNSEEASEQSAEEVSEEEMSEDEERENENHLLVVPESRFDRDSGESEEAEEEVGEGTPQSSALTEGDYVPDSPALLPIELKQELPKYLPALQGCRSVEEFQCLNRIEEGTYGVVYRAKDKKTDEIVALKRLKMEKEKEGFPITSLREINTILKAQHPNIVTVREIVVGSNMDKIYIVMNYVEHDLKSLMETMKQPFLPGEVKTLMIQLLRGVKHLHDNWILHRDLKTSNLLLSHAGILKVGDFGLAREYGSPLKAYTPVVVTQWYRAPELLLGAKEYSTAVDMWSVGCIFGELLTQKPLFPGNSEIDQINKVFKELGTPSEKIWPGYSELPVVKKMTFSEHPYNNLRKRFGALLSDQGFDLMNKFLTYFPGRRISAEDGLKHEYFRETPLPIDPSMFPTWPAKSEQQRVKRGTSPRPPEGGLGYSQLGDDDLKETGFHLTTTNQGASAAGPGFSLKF

O=C(c1ccc(Nc2nccc(-c3cc4ccccc4s3)n2)cc1)N1CCC(N2CCCC2)CC1
remaining binding (competition with immobilised ligand; 1 µM): 80%

Cc1noc([C@H]2C[C@@H](c3ccc(C(F)(F)F)cc3)CN(C(=O)N3CCS(=O)(=O)C3)C2)n1
remaining binding (competition with immobilised ligand; 1 µM): 100%

COc1cnc(Nc2cccc(S(N)(=O)=O)c2)nc1N1CCN(c2ccccc2)C(=O)C1
remaining binding (competition with immobilised ligand; 1 µM): 100%

COc1ccnn2ncc(-c3ccnc(N(C)C)n3)c12
remaining binding (1 µM): 100%

O=C(NCCCN1CCOCC1)c1ccc(Nc2ncc(Cl)c(-c3ccc(Cl)s3)n2)cc1
remaining binding (competition with immobilised ligand; 1 µM): 23%

C[C@@H]1CCN(c2nccc(-c3cnn4ncccc34)n2)C1
remaining binding (1 µM): 85%

COc1ncc2cc3ccccc3nc2c1C#N
remaining binding (competition with immobilised ligand; 5 µM): 93%

N[C@@H]1CCN(c2nccc(-c3cnn4ncccc34)n2)C1
remaining binding (1 µM): 98%

O=C(NCC1CCOCC1)c1n[nH]cc1NC(=O)c1c(F)cccc1F
remaining binding (competition with immobilised ligand; 1 µM): 91%

COc1cnc(Nc2cccc(S(N)(=O)=O)c2)nc1N1CCN(c2ccccc2)CC1
remaining binding (competition with immobilised ligand; 1 µM): 93%

CC1CCCN1c1nccc(-c2cnn3ncccc23)n1 (stereo not drawn)
remaining binding (1 µM): 100%

Cn1cc(Cl)c2c(Oc3c(F)cc(Nc4cc(Cl)nc(N)n4)cc3F)ccnc21
remaining binding (competition with immobilised ligand; 0.1 µM): 100%

C=CC(=O)N1CCC(C(=O)NCC(=O)N2CCN(c3nc(-c4cnc(N)nc4C(F)F)nc(N4CCOCC4)n3)CC2)CC1
remaining binding (competition with immobilised ligand; 1 µM): 97%

CSc1cccnc1N1CCN(Cc2nc3ccccc3[nH]2)CC1
remaining binding (competition with immobilised ligand; 1 µM): 100%

CN(C)c1ncc(F)c(-c2cnn3ncccc23)n1
remaining binding (1 µM): 97%

O=C(NCc1ncc(C(F)(F)F)cc1Cl)c1ccc2c(c1)C1(CCS(=O)(=O)CC1)[C@@H](C1CC1)N2S(=O)(=O)c1ccc(F)cc1
remaining binding (competition with immobilised ligand; 1 µM): 100%

CN(c1nccc(-c2cnn3ncccc23)n1)C1CC1
remaining binding (1 µM): 100%

CNC(=O)Nc1ccc2c(c1)[C@@]1(CC2)OC(=O)N(CC(=O)N(Cc2ccc(F)cc2)[C@@H](C)C(F)(F)F)C1=O
remaining binding (competition with immobilised ligand; 1 µM): 94%

CCN1CCN(Cc2ccc(C(=O)Nc3ccc(C)c(Oc4ccc5c(c4)CC(=O)N5)c3)cc2C(F)(F)F)CC1
remaining binding (competition with immobilised ligand; 1 µM): 100%

O=C(c1ccc(Nc2ncc(Cl)c(-c3ccc(Cl)s3)n2)cc1)N1CCC(N2CCCC2)CC1
remaining binding (competition with immobilised ligand; 1 µM): 39%

CCC(=O)N[C@@H]1CC[C@H](C(=O)N(C)c2ccc(-c3nc4ccccc4o3)cc2)C1
remaining binding (competition with immobilised ligand; 1 µM): 100%
